Screens as filed in PubChem BioAssay.
KCC2 mod = modulators of human KCC2 chloride dependent transport; Q9H2X9; KCC2 cells, thallium flux FluoZin-2 fluorescence; B-score of Tl+ flux slope (higher = more flux/activation; lower = inhibition) at 10 µM; hit rate 2.2% among 190,000;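 active = thallium flux slope and its plate-corrected score both differing from the plate sample mean at a set confidence after two filtering rounds, in either direction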;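 also: slope of fluorescence scaled to starting intensity during 10 to 20 s after thallium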
Rad51 HR inh = blocks human Rad51 in homologous recombination | hit rate 0.085% among 200,000 | inhibition, % at 10 µM | AID 1385 | hRad51 DNA strand exchange, fluorescence dequenching | Q06609;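 active = inhibition above 40% at the single screening dose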
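Material: human Rad51–ssDNA filaments; Probe or stimulus: labelled 47-mer dsDNA for strand exchange; Doses: single 10 µM dose; Incubation: 37 °C 15-min filament assembly, 30-min compound preincubation, 15-min exchange; Technique: FRET fluorescence dequenching, excitation 485 nm, emission 520 nm; Measure: Fluorescence-based percent inhibition, control- and blank-normalised; Benchmarks: plate control and blank wells.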
SKKanGAS inh = inhibitors of SKKanGAS S. pyogenes growth in kanamycin (SK-promoter or general growth effect) | BacTiter-Glo, 6 h | inhibition, % at 7.5 µM | hit rate 1.3% among 300,000 | AID 1662;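 active = mean replicate score, as percent of positive control median, at least 50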;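 also: strain carries kanamycin resistance gene driven by streptokinase promoter and grows in 40 µg/ml kanamycin; loss of luminescence reflects streptokinase promoter inhibition or plain growth inhibition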
Autophagy HCS = alters autophagy in cells | MEF GFP-LC3 puncta imaging; test concentration mostly 10 µM | calls only at 10 µM (by protocol) | hit rate 0.98% among 190,000;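 active = percentage of spot-positive cells more than 3 SD above its plate mean, without a fluorescence outlier flag or 80% toxicity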
WT yeast gro inh = growth inhibition of WT yeast, mitochondrial fusion screen; mitochondrial fusion phenotypic screen, WT strain; inhibition, % at 10 µM; hit rate 2.1% among 190,000; in the data active = inhibition above about 58%; tested in S. cerevisiae
Ins promoter up = MIN6 insulin promoter up-regulation. hit rate 0.3% among 190,000. AID 1625. z-score at 5 µM. MIN6 insulin promoter-GFP reporter, high-content imaging; hits give high values;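 active = z-score above 3 at 5 µM with at least 500 cells counted in the well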
Numbers stand for hits. Most compounds without a hit are left out; they make up all but 4.2% or so of the library.

COc1ccc(C)cc1S(=O)(=O)n1cnc2ccccc21 was read as SKKanGAS inh inactive.
`FC(F)(F)c1nc(=S)c2ccccc2[nH]1` gave KCC2 mod 31.9, Rad51 HR inh inactive, Autophagy HCS inactive, WT yeast gro inh inactive and Ins promoter up inactive.
O=C(NC(=S)Nc1ccc(N2CCOCC2)cc1)c1ccccc1 was read as SKKanGAS inh inactive, Autophagy HCS inactive, WT yeast gro inh inactive and Ins promoter up inactive.
`CC(C)=CCc1c(O)c(CC=C(C)C)c2c(c1O)C(=O)CC(c1ccc(O)cc1)O2` (stereo not drawn) gave KCC2 mod inactive, Rad51 HR inh inactive, SKKanGAS inh 102, Autophagy HCS inactive, WT yeast gro inh 91 and Ins promoter up inactive.
Cc1ccc(CN2C3CCCC2CC(NC(=O)c2ccc(C)cc2)C3)cc1 (stereo not drawn) was read as KCC2 mod inactive, Rad51 HR inh inactive, SKKanGAS inh inactive, Autophagy HCS inactive, WT yeast gro inh inactive and Ins promoter up inactive.
`O=C(OCCOCCN=C1NS(=O)(=O)c2ccccc21)c1ccccc1` gave SKKanGAS inh inactive.
COc1ccc(C(=O)NC(=S)Nc2ccccc2N2CCOCC2)cc1[N+](=O)[O-] was read as KCC2 mod inactive, Rad51 HR inh inactive, SKKanGAS inh inactive, Autophagy HCS inactive, WT yeast gro inh inactive and Ins promoter up inactive.
`CCCCSc1nnc(-c2ccc(C)cc2)c2ccccc12` gave KCC2 mod inactive, Rad51 HR inh inactive, SKKanGAS inh inactive, Autophagy HCS inactive, WT yeast gro inh 78.0 and Ins promoter up inactive.
Screening CCOC(=O)c1cnc(-n2nc(C)cc2C)nc1NCCc1ccccc1 returned Rad51 HR inh inactive, SKKanGAS inh inactive, Autophagy HCS inactive, WT yeast gro inh 74.1 and Ins promoter up inactive.
Cc1c(C(=O)NCCSCc2ccc(Cl)cc2Cl)cccc1[N+](=O)[O-] was read as KCC2 mod inactive, SKKanGAS inh inactive, Autophagy HCS inactive, WT yeast gro inh 68.8 and Ins promoter up inactive.
For Fc1ccc(N2CCN(Cc3cn[nH]c3-c3ccccc3)CC2)cc1 the results were KCC2 mod inactive, Rad51 HR inh inactive, SKKanGAS inh 52 and Ins promoter up inactive.
Screening CCc1ccccc1NC(=O)/C(=C/c1ccco1)c1ccccc1 returned KCC2 mod inactive, Rad51 HR inh inactive, SKKanGAS inh inactive, Autophagy HCS inactive, WT yeast gro inh 59 and Ins promoter up inactive.
`Cc1cc(C)nc(Nc2n[nH]c(-c3ccccc3C)n2)n1` gave KCC2 mod inactive, Rad51 HR inh inactive, SKKanGAS inh inactive, Autophagy HCS active, WT yeast gro inh inactive and Ins promoter up inactive.
`COC(=O)Nc1ccc(S(=O)(=O)N2CCCC(C(=O)NC3CCS(=O)(=O)C3)C2)cc1` (stereo not drawn) gave KCC2 mod inactive, Rad51 HR inh inactive, SKKanGAS inh inactive, Autophagy HCS inactive, WT yeast gro inh inactive and Ins promoter up inactive.
COCC(C)NC(=O)CSc1nnc(-c2cccc(S(=O)(=O)N3CCCCC3)c2)o1 (stereo not drawn) was read as KCC2 mod inactive, Rad51 HR inh inactive, SKKanGAS inh inactive, Autophagy HCS inactive, WT yeast gro inh inactive and Ins promoter up inactive.
Screening Cc1ccc(C(C)(C)C)c(OCCCn2ccnc2)c1 returned KCC2 mod inactive, SKKanGAS inh inactive, Autophagy HCS inactive, WT yeast gro inh 66 and Ins promoter up inactive.
For Cc1ccc(Nc2ccc(C(=O)O)cc2N)cc1 the results were KCC2 mod inactive, Rad51 HR inh inactive, SKKanGAS inh inactive, Autophagy HCS inactive, WT yeast gro inh 73.4 and Ins promoter up inactive.
For Cc1ccc(NCc2ccc(C)s2)cc1 the results were SKKanGAS inh inactive.
Screening C/C(=N\NC(=O)c1cc2ccccc2cc1O)c1ccc2c(c1)OCO2 returned KCC2 mod inactive, SKKanGAS inh 80.9, Autophagy HCS inactive, WT yeast gro inh inactive and Ins promoter up inactive.
`Cc1ccccc1-n1c(C)nnc1SCC(=O)N1CCc2ccccc2C1` gave KCC2 mod inactive, Rad51 HR inh inactive, SKKanGAS inh inactive, Autophagy HCS inactive, WT yeast gro inh inactive and Ins promoter up inactive.
`CCOc1ccc(NC(=O)CC2CC(C)(C)OC2=O)cc1` (stereo not drawn) gave KCC2 mod inactive, Rad51 HR inh inactive, SKKanGAS inh inactive, Autophagy HCS inactive, WT yeast gro inh inactive and Ins promoter up inactive.
Screening CCOC(=O)N1CCN(C(=O)c2c(Cl)cnn2C)CC1 returned SKKanGAS inh inactive.
`CN(Cc1ccccc1)C(=O)c1oc(=O)c2ccccc2c1-c1ccccc1` gave KCC2 mod inactive, Rad51 HR inh inactive, SKKanGAS inh inactive, Autophagy HCS inactive, WT yeast gro inh inactive and Ins promoter up inactive.
For CCC(C)n1c(NC(=O)c2ccccc2)c(C#N)c2nc3ccccc3nc21 (stereo not drawn) the results were Rad51 HR inh inactive, SKKanGAS inh 69 and Autophagy HCS active.
Screening O=C(NNc1c(Cl)cccc1Cl)c1c(F)cccc1Cl returned KCC2 mod inactive, Rad51 HR inh inactive, SKKanGAS inh 51 and Ins promoter up inactive.
Screening CC(c1nc2ccccc2o1)N1C(=O)c2ccccc2C1=O (stereo not drawn) returned KCC2 mod inactive, Rad51 HR inh inactive, SKKanGAS inh inactive, Autophagy HCS inactive and WT yeast gro inh inactive.
Screening CCc1c(C)c(C#N)c2[nH]c3ccccc3n2c1=S returned KCC2 mod inactive, Rad51 HR inh inactive, SKKanGAS inh 60 and Ins promoter up inactive.
`CCC(C)NC(=S)Nc1ccccc1` (stereo not drawn) gave KCC2 mod inactive, Rad51 HR inh inactive, SKKanGAS inh inactive and Ins promoter up inactive.
For O=C(Nc1ccccc1Sc1ccccc1)c1ccccc1F the results were KCC2 mod inactive, Rad51 HR inh inactive, SKKanGAS inh 61 and Autophagy HCS inactive.
For O=C(O)c1ccc(Nc2nc(-c3ccccc3)c3ccccc3n2)cc1 the results were KCC2 mod inactive, Rad51 HR inh inactive, SKKanGAS inh inactive, Autophagy HCS active, WT yeast gro inh inactive and Ins promoter up inactive.
For S=c1[nH]nc(COc2cccc3ccccc23)n1Cc1ccccc1 the results were KCC2 mod inactive, SKKanGAS inh inactive and Ins promoter up inactive.
For O=C1c2ccccc2-n2c1nc1ccccc1c2=O the results were KCC2 mod inactive, Rad51 HR inh inactive, SKKanGAS inh inactive, Autophagy HCS inactive, WT yeast gro inh 66 and Ins promoter up inactive.
`O=C(Nc1cccnc1)c1ccccc1NS(=O)(=O)c1ccc(F)cc1` gave KCC2 mod inactive, Rad51 HR inh inactive, SKKanGAS inh inactive, Autophagy HCS inactive, WT yeast gro inh inactive and Ins promoter up inactive.
For COc1ccccc1C(=O)NCC(=O)N/N=C/c1cn[nH]c1-c1ccccc1 the results were KCC2 mod inactive, Rad51 HR inh inactive, SKKanGAS inh inactive, Autophagy HCS inactive, WT yeast gro inh inactive and Ins promoter up inactive.
CCN1CCN(c2c(Cl)cccc2NC(=O)c2ccc3c(c2)OCCO3)CC1 was read as KCC2 mod inactive, Rad51 HR inh inactive, SKKanGAS inh inactive, Autophagy HCS inactive and WT yeast gro inh inactive.
